{"source": "ChEMBL document CHEMBL2440017", "about": "“Discovery of a potent, selective, and orally bioavailable histamine H3 receptor antagonist SAR110068 for the treatment of sleep-wake disorders” (Bioorg Med Chem Lett, 2013)", "note": "pKi: −log10 of the molar value. Active and inactive are the calls of the source. No cut-off for these calls is given here."}
{"test_system": "Rattus norvegicus", "assay": "Awakening activity in rat assessed as decrease of theta rhythm at 10 mg/kg, po after 3 to 4 hrs", "type": "functional, organism-based", "design": "dose 10 mg/kg"}
{"molecule": "C[C@@H]1CCCN1CCc1cc2cc(-c3ccc(C#N)cc3)ccc2o1", "Activity": "Active"}
{"test_system": "Rattus norvegicus", "assay": "Awakening activity in rat assessed as increased wakefulness at 10 mg/kg, po after 3 to 4 hrs", "type": "functional, organism-based", "design": "dose 10 mg/kg", "method_in_brief": "(§1)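 Rats given compound orally at 3 or 10 mg/kg, or reference drugs i.p. or p.o. at 10 mg/kg. EEG recorded during the light phase and scored as wakefulness, slow wave sleep and REM sleep. Time-course analysis of the effects.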"}
{"molecule": "C[C@@H]1CCCN1CCc1cc2cc(-c3ccc(C#N)cc3)ccc2o1", "Activity": "Active"}
{"test_system": "Rattus norvegicus", "assay": "Awakening activity in rat assessed as increased wakefulness at 10 mg/kg, po after 1 hr", "type": "functional, organism-based", "design": "dose 10 mg/kg", "method_in_brief": "as §1"}
{"molecule": "CNC(=O)c1ccc(Oc2ccc3c(c2)CCN(C2CCC2)CC3)nc1", "Activity": "Active"}
{"test_system": "Rattus norvegicus", "assay": "Awakening activity in rat assessed as increased wakefulness at 10 mg/kg, ip after 3 hrs", "type": "functional, organism-based", "design": "dose 10 mg/kg", "method_in_brief": "as §1"}
{"molecule": "O=C(c1ccc(OCCCc2c[nH]cn2)cc1)C1CC1", "Activity": "Active"}
{"test_system": "Rattus norvegicus", "assay": "Awakening activity in rat assessed as decrease in slow wave and REM sleep at 10 mg/kg, po", "type": "functional, organism-based", "design": "dose 10 mg/kg"}
{"molecule": "S=C(NC1CCCCC1)N1CCC(c2cnc[nH]2)CC1", "Activity": "Active"}
{"test_system": "Rattus norvegicus", "assay": "Awakening activity in rat assessed as increased wakefulness at 10 mg/kg, po", "type": "functional, organism-based", "design": "dose 10 mg/kg"}
{"molecule": "S=C(NC1CCCCC1)N1CCC(c2cnc[nH]2)CC1", "Activity": "Active"}
{"biological_target": "Histamine receptor H3 (Macaca mulatta, UniProt Q865E1)", "sequence (Q865E1 whole entry)": "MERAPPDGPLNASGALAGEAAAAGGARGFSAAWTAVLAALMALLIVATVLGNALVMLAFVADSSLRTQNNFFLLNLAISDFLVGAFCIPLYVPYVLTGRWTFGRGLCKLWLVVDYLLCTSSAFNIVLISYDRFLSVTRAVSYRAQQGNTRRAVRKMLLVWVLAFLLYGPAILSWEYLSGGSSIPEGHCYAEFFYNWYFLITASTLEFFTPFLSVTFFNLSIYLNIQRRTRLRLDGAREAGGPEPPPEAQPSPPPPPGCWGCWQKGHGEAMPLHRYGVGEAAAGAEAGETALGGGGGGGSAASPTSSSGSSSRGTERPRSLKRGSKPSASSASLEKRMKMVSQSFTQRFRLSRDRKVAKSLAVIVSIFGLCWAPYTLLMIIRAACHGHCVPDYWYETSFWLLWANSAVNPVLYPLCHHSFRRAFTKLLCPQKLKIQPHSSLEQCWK", "assay": "Displacement of [3H]N-alpha-methylhistamine from rhesus monkey histamine H3 receptor expressed in CHO cells", "type": "cell-based", "method_in_brief": "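Membranes from CHO cells stably expressing rhesus monkey H3 receptor. Competition binding against [3H]N-α-methylhistamine; Ki values are means of three or more determinations.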"}
{"molecule": "CC(=O)N1CCCC1C(=O)Nc1ccc(N2CCC(N3CCCC3C)C2)c(C)c1", "note": "(mixture of isomers)", "pKi": 7.35}
{"molecule": "Cc1cc(N2CCC(N3CCCC3C)C2)ccc1NC(=O)C1CCCO1", "note": "(mixture of isomers)", "pKi": 8.13}
{"molecule": "Cc1cc(N2CCC(N3CCCC3C)C2)ccc1NC(=O)C1CCCCC1", "note": "(mixture of isomers)", "pKi": 8.05}
{"molecule": "Cc1cc(NC(=O)C2CC3CCC2C3)ccc1N1CCC(N2CCCC2C)C1", "note": "(mixture of isomers)", "pKi": 6.89}
{"molecule": "Cc1cc(N2CC[C@H](N3CCC[C@@H]3C)C2)ccc1NC(=O)C1C(C)(C)C1(C)C", "pKi": 9.26}
{"molecule": "CC(=O)N1CCCC1C(=O)Nc1ccc(N2CCC(N3CCCC3C)C2)cc1", "note": "(mixture of isomers)", "pKi": 7.85}
{"molecule": "CC1CCCN1C1CCN(c2ccc(NC(=O)C3CCCO3)cc2)C1", "note": "(mixture of isomers)", "pKi": 8.06}
{"molecule": "Cc1cc(N2CC[C@H](N3CCC[C@@H]3C)C2)ccc1NC(=O)C1CC2CCC1C2", "note": "(some centres not stated)", "pKi": 9.26}
{"molecule": "Cc1cc(N2CCC(N3CCCC3C)C2)ccc1NC(=O)C1CC2CCC1C2", "note": "(mixture of isomers)", "pKi": 7.70}
{"molecule": "Cc1cc(N2CC[C@H](N3CCC[C@@H]3C)C2)ccc1NC(=O)CC1CCCC1", "pKi": 9.07}
{"molecule": "Cc1cc(N2CC[C@H](N3CCC[C@@H]3C)C2)ccc1NC(=O)C1CCCCC1", "pKi": 9.41}
{"molecule": "CC(=O)N1CCCC1C(=O)Nc1ccc(N2CCC(N3CCCC3C)C2)cc1C", "note": "(mixture of isomers)", "pKi": 7.24}
{"molecule": "Cc1cc(NC(=O)C2CCCO2)ccc1N1CCC(N2CCCC2C)C1", "note": "(mixture of isomers)", "pKi": 7.77}
{"molecule": "CC1CCCN1C1CCN(c2ccc(NC(=O)C3CC4CCC3C4)cc2)C1", "note": "(configuration not stated)", "pKi": 7.80}
{"molecule": "Cc1cc(N2CC[C@@H](N3CCC[C@@H]3C)C2)ccc1NC(=O)C1CCOCC1", "note": "(racemic)", "pKi": 8.41}
{"molecule": "Cc1cc(N2CC[C@H](N3CCC[C@@H]3C)C2)ccc1NC(=O)C1CCCO1", "note": "(some centres not stated)", "pKi": 8.13}
